GSTO1 counter: inhibitors of recombinant GSTO1, primary screen, counter-screen for RBBP9 inhibitor project, biochemical, fluorescence polarization. inhibition, % at 5.96 µM. activity-based probe fluorescence polarization. hit rate 1.1% among 300,000. AID 1974, 2009;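 active = inhibition above the campaign mean inhibition plus 3 SD, cut at about 35% in these data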
PAD4 inh: human PAD4 inhibitors, primary screen, biochemical, fluorescence polarization, 1536-well format; Protein-arginine deiminase type-4 (Homo sapiens), Q9UM07; recombinant PAD4, RCA probe fluorescence polarization; inhibition, % at 6.36 µM; hit rate 0.41% among 330,000;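 active = percent inhibition above a cutoff equal to the mean of all tested compounds plus 3 SD, cut at about 15% in these data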
PRMT1 inh: PRMT1 methyltransferase inhibitors, primary screen, biochemical, fluorescence polarization | recombinant PRMT1, activity-based probe fluorescence polarization | inhibition, % at 2.79 µM | hit rate 1.3% among 370,000 | AID 652257, 2013;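 active = inhibition above about 21% made by adding two undisclosed values, limit read from the data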
TDP2 absorb: human TDP2 enzyme inhibitors, primary screen, biochemical, epi absorbance, recombinant enzyme; T5PNP hydrolysis, p-nitrophenol absorbance 415 nm; inhibition, % at 12.8 µM; AID 720702, 2013; Tyrosyl-DNA phosphodiesterase 2 (Homo sapiens), O95551; hit rate 0.34% among 370,000;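 active = inhibition above the mean of all tested compounds plus 3 SD, set per campaign, cut at about 25% in these data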
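Evaluation: % inhibition relative to enzyme-containing and enzyme-free wells. Material: recombinant human TDP2. Benchmarks: enzyme-free and DMSO wells. Timing: enzyme reaction with compound for 2 h at 37 °C. Compound dosing: 12.8 µM only. Measured by: p-Nitrophenol epi absorbance. Reagent: T5PNP substrate at 5 mM, a TopII-DNA adduct mimic. Replication: single well per compound.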
Apaf-1 inh: inhibitors of human Apaf-1 apoptosome, primary screen, biochemical, DEVD-Rh110 fluorescence, uHTS; hit rate 0.71% among 330,000; inhibition, % at 20 µM; reconstituted apoptosome caspase-3 activity; Apoptotic protease-activating factor 1 (Homo sapiens), O14727; active = inhibition of at least 40% at 20 µM
Target sequence (O14727 whole entry, looked up): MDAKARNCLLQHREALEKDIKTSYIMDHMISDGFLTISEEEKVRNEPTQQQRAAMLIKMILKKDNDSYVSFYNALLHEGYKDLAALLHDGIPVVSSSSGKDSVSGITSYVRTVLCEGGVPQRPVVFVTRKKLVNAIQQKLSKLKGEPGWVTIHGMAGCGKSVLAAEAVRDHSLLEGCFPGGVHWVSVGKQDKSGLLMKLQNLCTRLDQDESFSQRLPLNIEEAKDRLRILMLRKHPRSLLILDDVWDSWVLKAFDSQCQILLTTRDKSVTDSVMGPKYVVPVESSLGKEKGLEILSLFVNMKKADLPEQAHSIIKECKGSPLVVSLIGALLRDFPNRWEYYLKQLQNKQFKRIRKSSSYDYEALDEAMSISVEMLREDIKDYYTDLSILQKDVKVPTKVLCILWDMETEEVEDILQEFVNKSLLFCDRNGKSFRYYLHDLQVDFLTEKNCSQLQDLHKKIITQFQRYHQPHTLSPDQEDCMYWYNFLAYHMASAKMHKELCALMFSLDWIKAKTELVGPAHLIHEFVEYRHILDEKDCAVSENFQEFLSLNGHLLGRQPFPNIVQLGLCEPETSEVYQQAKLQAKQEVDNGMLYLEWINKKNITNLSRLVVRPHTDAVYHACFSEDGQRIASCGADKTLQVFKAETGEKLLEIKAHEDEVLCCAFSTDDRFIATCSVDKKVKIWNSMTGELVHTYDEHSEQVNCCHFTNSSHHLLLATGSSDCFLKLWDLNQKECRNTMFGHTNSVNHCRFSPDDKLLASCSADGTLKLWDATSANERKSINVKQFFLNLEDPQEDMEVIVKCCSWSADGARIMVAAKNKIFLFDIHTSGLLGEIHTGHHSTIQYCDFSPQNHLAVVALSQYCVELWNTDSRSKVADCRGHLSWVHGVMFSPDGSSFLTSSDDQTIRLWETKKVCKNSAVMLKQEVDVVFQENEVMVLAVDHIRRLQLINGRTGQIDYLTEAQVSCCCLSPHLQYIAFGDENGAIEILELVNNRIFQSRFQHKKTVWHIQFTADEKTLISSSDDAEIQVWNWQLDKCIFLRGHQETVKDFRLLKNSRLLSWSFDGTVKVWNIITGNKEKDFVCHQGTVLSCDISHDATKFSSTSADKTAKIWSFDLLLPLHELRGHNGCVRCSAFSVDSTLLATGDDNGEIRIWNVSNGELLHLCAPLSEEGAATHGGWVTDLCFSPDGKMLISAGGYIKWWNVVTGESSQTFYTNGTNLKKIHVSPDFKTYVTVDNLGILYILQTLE
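Material: biochemical Apaf-1 apoptosome reconstitution. Medium: Hepes buffer, pH 7.5. Also added: cytochrome c activation, bis-DEVD rhodamine 110 substrate. Timing: 30 min compound preincubation, 50 min activation, room temperature. Measured by: rhodamine 110 fluorescence at Ex 480/Em 540 nm.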
PRMT1 inh conf: PRMT1 methyltransferase inhibitors, confirmation, biochemical, fluorescence polarization, triplicate; shares compounds with PRMT1 inh; hit rate 42% among 3,300; recombinant His-PRMT1, activity-based probe fluorescence polarization; inhibition, % at 2.79 µM;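 active = mean inhibition across replicates above the hit cutoff derived for the earlier primary screen, cut at about 22% in these data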
Each line names hits and unclear results; the compound was inactive in the other large screens (follow-up assays come after a bar, where shown). Only some compounds are listed: those with a hit (about 2.6% of all), similar ones and a draw of the others.

CCc1ccc(CCNC(=O)OCCCN2CCC3(CCC(c4ccccc4)CC3)C2=O)cc1 (centres undefined)	none (no result: GSTO1 counter, PAD4 inh, Apaf-1 inh)
COc1ccccc1CN1CCC(n2nccc2NC(=O)CCCc2ccccc2)CC1	none
CCN1C(=O)/C(=C/c2ccc(C)o2)N(C)C1=S	PRMT1 inh 45 | PRMT1 inh conf inactive
O=C(CN(Cc1cccs1)C(=O)CNS(=O)(=O)c1ccc(Cl)cc1)NCC1CCCO1 (centres undefined)	none
COc1cc(C2CC(=O)N3CN(c4ccccc4C)CSC3=C2C#N)cc(OC)c1OC (centres undefined)	PRMT1 inh 38 | PRMT1 inh conf 46
COC(=O)[C@H](Cc1c[nH]c2ccccc12)NC(=O)CCCc1c[nH]c2ccccc12	none
CC1CN(Cc2csc(-c3ccc(Cl)cc3)n2)CC(C)O1 (centres undefined)	none
O=C(OCCN1CCOCC1)c1ccc(Cl)cc1Cl	none
Cn1ccnc1Sc1cc(NCCCO)c([N+](=O)[O-])c2nonc12	PRMT1 inh 42 | PRMT1 inh conf 26
S=c1[nH]nc(-c2cc(-c3ccsc3)n[nH]2)n1-c1cccc2ccccc12	PRMT1 inh 28 | PRMT1 inh conf inactive
COC(=O)[C@]12C[C@H](CC(=O)NCc3ccccc3)C(=O)N(Cc3ccc(Cl)cc3Cl)C1=C[C@H](COCc1ccccc1)O[C@@H]2C	none (no result: GSTO1 counter, PAD4 inh, Apaf-1 inh)
O=C(O)c1ccc(-c2ccco2)n1Cc1ccccc1	PRMT1 inh 29 | PRMT1 inh conf inactive
CCn1c(Cl)c(C=O)s/c1=N\S(=O)(=O)c1ccccc1	PRMT1 inh 49 | PRMT1 inh conf 27
CCOC(=O)c1c(C)oc2c(CC(=O)c3ccccc3)c(Cl)c(O)c(O)c12	PRMT1 inh 27 (no result: Apaf-1 inh) | PRMT1 inh conf inactive
C(=N\n1cnnc1)/c1ccc2c(c1)OCO2	none
c1ccc(CNc2ccccn2)cc1	none
O=C(CSc1nc2ccccc2o1)c1cc2ccccc2oc1=O	none
Cc1ccc(CNC(=O)c2ccc(NC(=O)CCS(=O)(=O)c3cccs3)cc2)cc1	PRMT1 inh 35 | PRMT1 inh conf inactive
O=c1cc(-c2ccccc2)[nH]n1-c1nc2ccccc2[nH]1	none
O=C(CCc1ccccc1)N[C@H]1[C@H](OC(=O)c2ccco2)CCC[C@@]12C(=O)N(Cc1ccccc1)c1ccccc12	none (no result: GSTO1 counter, PAD4 inh, Apaf-1 inh)
COc1ccc(Cn2cc(COC(=O)N3CCOCC3)nn2)cc1	none (no result: GSTO1 counter, PAD4 inh, Apaf-1 inh)
CCNC(=O)N1c2ccc(OCC)cc2C(C)=CC1(C)C	none
CCOC(=O)CC(=O)CSc1ncnc2c1nnn2-c1ccc(F)cc1	PRMT1 inh 51 | PRMT1 inh conf 92
CCN(CC)CCCN1C=C2C(=O)C(C)(OC(=O)C3CCCC3)C(=O)C(c3ccccc3)=C2C=C1CCCC(=O)OC (centres undefined)	none
N#Cc1c(SCC(=O)Nc2ccc(Cl)cc2Cl)sc2c(O)cc(=O)[nH]c12	PRMT1 inh 30 | PRMT1 inh conf inactive
C=C1CCC2C(C)(C)CCC[C@]2(C)[C@H]1CC1=C(O)C(=O)C(CO)=CC1=O (some centres undefined)	PRMT1 inh 80 (no result: GSTO1 counter, PAD4 inh, Apaf-1 inh) | PRMT1 inh conf 77
CCOC(=O)c1ccc(CC(=O)c2oc3cc(O)ccc3c2C)o1	none
Cc1[nH]n(-c2ccccc2)c(=S)c1C=Nc1ccc([N+](=O)[O-])cc1	PRMT1 inh 87 (no result: Apaf-1 inh) | PRMT1 inh conf 96
Cc1ccc(NC(=O)c2cc(N3C(=O)C=CC3=O)ccc2N2CCOCC2)cc1	PRMT1 inh 91 (no result: GSTO1 counter, PAD4 inh, Apaf-1 inh) | PRMT1 inh conf 89
CCOC(=O)[C@]12CCCCC/C=C\1N(CCc1ccc(Cl)cc1)C(=O)[C@H]2CC(=O)N1CCN(C(=O)C2CC2)CC1	none (no result: GSTO1 counter, PAD4 inh, Apaf-1 inh)
CCCCCCCCN1C(=O)[C@@H](CC(=O)NCCCCc2ccccc2)C[C@@]2(C(=O)OC)C1=C[C@H](COCc1ccccc1)O[C@@H]2C	none (no result: GSTO1 counter, PAD4 inh, Apaf-1 inh)
N#Cc1c(C(F)(F)F)cc(-c2ccco2)nc1SCc1ccccn1	PRMT1 inh 35 | PRMT1 inh conf inactive
N#CC1=C(N)OC2=C(CC/C2=C\c2ccccc2)C1c1ccccc1 (centres undefined)	PRMT1 inh 27 | PRMT1 inh conf 48
CN(CC(=O)Nc1cccc(F)c1)C(=O)c1cc(-c2ccco2)nc2ccccc12	none
C[C@@H]1CN([C@H](C)CO)C(=O)CCCn2nncc2CO[C@H]1CN(C)Cc1ccc(O)cc1	none (no result: GSTO1 counter, PAD4 inh, Apaf-1 inh)
CCOC(=O)C1(Cc2ccccc2)CCN(Cc2cccc(C#N)c2)CC1	none (no result: GSTO1 counter, PAD4 inh, Apaf-1 inh)
O=C1CSC(c2cccc([N+](=O)[O-])c2)N1Cc1ccccc1 (centres undefined)	none (no result: GSTO1 counter, PAD4 inh)
Fc1cccc(Cc2c(-c3ccco3)nc3c(Cl)cc(C(F)(F)F)cn23)c1	PRMT1 inh 38 (no result: GSTO1 counter, PAD4 inh, Apaf-1 inh) | PRMT1 inh conf 23
CC1CCN(S(=O)(=O)c2cc(C(=O)N3CCN(c4ncccn4)CC3)ccc2Br)CC1	none
O=C(CSS(=O)(=O)O)N1CCN(C(=O)c2ccoc2)CC1	PRMT1 inh 45 | PRMT1 inh conf 29
S=C(Nc1ccc2nsnc2c1)NC1CCCCC1	none
CCNC(=S)Nc1cc(-c2ccc(Cl)cc2)[nH]n1	PRMT1 inh 44 | PRMT1 inh conf 29
Cc1cccc(N2C(=O)C(O)=C(C(=O)c3cccs3)C2c2ccc(C(C)C)cc2)n1 (centres undefined)	none
Cc1ccc(S(=O)(=O)/N=C2/NC(=O)/C(=C/c3ccc(Br)o3)S2)cc1	PRMT1 inh 56 | PRMT1 inh conf inactive
N#Cc1c(SCC(=O)Nc2ccccc2C(F)(F)F)sc2c(O)cc(=O)[nH]c12	PRMT1 inh 31 | PRMT1 inh conf inactive
Cc1sc(Cc2nc(O)cs2)nc1-c1ccccc1	PRMT1 inh 58 | PRMT1 inh conf inactive
CCCN1C(=O)S/C(=C\c2ccc(N3CCOCC3)o2)C1=O	PRMT1 inh 26 | PRMT1 inh conf inactive
COc1ccc(-n2c(SCC(=O)Nc3ccc(Cl)cc3)nc(O)c(Cc3ccccc3)c2=O)cc1	PRMT1 inh 34 | PRMT1 inh conf 32
CSc1ccc(NC(=O)CSc2nc3[nH]c(=O)cc(O)c3s2)cc1	PRMT1 inh 48 (no result: GSTO1 counter) | PRMT1 inh conf inactive
O=C1CC(N2CCCCC2)C(=O)N1c1ccccc1 (centres undefined)	PRMT1 inh 81 | PRMT1 inh conf inactive
